Measured values gathered from unrelated publications.
Protocols differ between the studies behind these lines.
Target: 5'-AMP-activated protein kinase catalytic subunit alpha-1 (PRKAA1, Homo sapiens, UniProt Q13131)
Technique: competition with immobilised ligand

Structure (SMILES) | test | conditions | remaining binding
COc1cnc(Nc2cccc(S(N)(=O)=O)c2)nc1N1CCN(c2ccccc2)CC1 | binding | 1 µM | 100%
CN(C)c1ncc(F)c(-c2cnn3ncccc23)n1 | binding | 1 µM | 48%
CC(=O)N1CCC(c2ccc(C(=O)NC3=NCCN3)cc2C(F)(F)F)CC1 | cell-free assay | 1 µM | 100%
CN(CCCC(F)(F)F)c1nccc(-c2cnn3ncccc23)n1 | binding | 1 µM | 100%
CS(=O)(=O)c1cc(C2(NC(=O)c3cncc4c3cnn4-c3ccc(F)cc3)CC2)ccn1 | cell-free assay | 1 µM | 99%
O=C(c1ccc(Nc2ncc(Cl)c(-c3cc4ccccc4s3)n2)cc1)N1CCC(N2CCCC2)CC1 | binding | 1 µM | 5.7%
C[C@@H](c1ccc(-n2cnc3c(N)ncnc32)cc1)N1CCc2nn(C)c(Cc3ccccc3)c2C1=O | binding | 0.1 µM | 95%
N[C@H]1CCN(c2nccc(-c3cnn4ncccc34)n2)C1 | binding | 1 µM | 100%
COc1ncc2cc3ccccc3nc2c1C#N | cell-free assay | 5 µM | 100%
CNCc1ccccc1-c1csc([C@@H](C)Nc2nc(C)nc3cc(OC)c(OC)cc23)c1 | cell-free assay | 1 µM | 100%
O=C(Nc1c[nH]nc1C(=O)NC1CCNCC1)c1cc(F)cc(F)c1 | binding | 1 µM | 100%
CN(C)c1nccc(-c2cnn3ncccc23)n1 | binding | 1 µM | 100%
O=C(NCCCN1CCOCC1)c1ccc(Nc2nccc(-c3cc4ccccc4s3)n2)cc1 | binding | 1 µM | 42%
C=CC(=O)N1CCC(C(=O)NCC(=O)N2CCN(c3nc(-c4cnc(N)nc4C(F)F)nc(N4CCOCC4)n3)CC2)CC1 | binding | 1 µM | 97%
CCN1CCN(Cc2ccc(C(=O)Nc3ccc(C)c(Oc4ccc5c(c4)CC(=O)N5)c3)cc2C(F)(F)F)CC1 | binding | 1 µM | 100%
C[C@H](NC(=O)c1cnc2n1[C@](C)(Cc1ccc(C#N)cc1)C(=O)N2c1cc(Cl)c(F)c(Cl)c1)C(=O)NC1(c2ccccn2)CC1 | cell-free assay | 1 µM | 100%
C[C@@H]1CCN(c2nccc(-c3cnn4ncccc34)n2)C1 | binding | 1 µM | 99%
O=C(Nc1cnc(Oc2ccc(F)cc2)nc1)N1CCc2ncccc2[C@@H]1c1ccc(F)cc1 | cell-free assay | 1 µM | 88%
O=C(c1ccc(Nc2ncc(Cl)c(-c3ccc(Cl)s3)n2)cc1)N1CCC(N2CCCC2)CC1 | binding | 1 µM | 8.1%
c1cnn2ncc(-c3ccnc(N4CCC45COC5)n3)c2c1 | binding | 1 µM | 92%
NS(=O)(=O)c1cc(NC(=O)C2(c3ccccc3Cl)CC2)ccc1Oc1cccc(Cl)c1 | cell-free assay | 1 µM | 80%
